This is an account of results in ChEMBL document CHEMBL1127317 (J Med Chem, 1994).

What all share (format): ADME
Data set [1] can be described thus: The observed pseudo-first-order rate constants of compound for cyclization reaction at pH 2.4. In short, it runs like this: (§1)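 Amines generated from the 2-nitroaryl amides, incubated at 37 °C in aqueous buffer of ionic strength 0.01 M. Cyclization followed at the same time by UV/vis spectrophotometry in thermostated stoppered cuvettes and by C-18 reverse-phase HPLC (MeOH/10 mM phosphate pH 7 mobile phase). Runs lasted 4 h at first, extended to about 4 half-lives when product formed. Pseudo-first-order k_obs was taken from first-order loss of amine peak area.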

The nature of data set [2]: The half-life for cyclization reaction at pH 2.4. In short, it runs like this: as §1
Data set [3] is described as follows: The observed pseudo-first-order rate constant of compound for cyclization reaction at pH 2.4. The essentials: as §1
Data set [4] in a line: The observed pseudo-first-order rate constant of compound for cyclization reaction at pH 6.8. In short, it runs like this: as §1
The nature of data set [5]: The half-life for cyclization reaction at pH 6.8. The essentials:
as §1

In data set [1], `COc1ccc(NC(=O)c2cccc3cccc(N)c23)cc1` registered a K obs of 0.11 min⁻¹. Besides, the half-life in data set [2] amounted to 6.3 min.

As to `COc1ccc(NC(=O)Cc2ccccc2N)cc1`, the half-life in data set [2] came to 260 min. This compound had a K obs in data set [3] of 0.0026 min⁻¹.

`CC(=O)c1ccc(NC(=O)C(C)(C)c2ccccc2N)cc1` showed a T1/2 in data set [2] of 0.033 min. Further, the K obs in data set [4] was determined as 0.02 min⁻¹; in data set [3], 21 min⁻¹. The half-life in data set [5] was 35 min.

As for `COc1ccc(NC(=O)C(C)(C)c2ncccc2N)cc1`, the values for the half-life in data set [2] and in data set [5] were 8.9 min and 530 min, respectively. The K obs in data set [4] amounted to 0.0013 min⁻¹; in data set [3], 0.078 min⁻¹.

Turning to `COc1ccc(NC(=O)C(C)(C)c2ccccc2N)cc1`, the T1/2 in data set [2] was 0.07 min. Also, the values for the K obs in data set [4] and in data set [3] were 0.0096 min⁻¹ and 10 min⁻¹, respectively. In data set [5], this compound yielded a half-life of 72 min.

`CCC(CC)(C(=O)Nc1ccc(OC)cc1)c1ccccc1N`: the half-life in data set [2] worked out at 0.43 min; in data set [5] it was 250 min. Also, the K obs amounted to 0.028 min⁻¹ in data set [4] and 1.64 min⁻¹ in data set [3].

Take `COc1ccc(NC(=O)CS(=O)(=O)c2c(C)cccc2N)cc1`: the half-life in data set [2] was found to be 1700 min. The compound further gave a K obs in data set [3] of 0.0004 min⁻¹.

`COc1ccc(NC(=O)c2c(C)nn(-c3ccccc3)c2-c2ccccc2N)cc1` came in with a half-life in data set [2] of 36 min. The K obs in data set [3] is 0.019 min⁻¹.

As to `Nc1ccccc1CCC(=O)Nc1cnc2ccccc2c1`, in data set [2], the half-life worked out at 32 min. In addition, the K obs in data set [3] was 0.022 min⁻¹.

For `Nc1ccccc1CC(=O)Nc1cnc2ccccc2c1`, the K obs in data set [1] worked out at 0.008 min⁻¹. The same compound came in with a half-life in data set [2] of 87 min.

Consider `COc1ccc(NC(=O)[C@@H]2CCCN2C(=O)c2ccccc2N)cc1`, for which the half-life in data set [2] worked out at 74 min. Moreover, in data set [3], the K obs came out at 0.0094 min⁻¹.

For `COc1ccc(NC(=O)Cn2ncc3cccc(N)c32)cc1`, in data set [2], the half-life came to 83 min. In data set [3], this compound displayed a K obs of 0.0084 min⁻¹.

The compound `COc1ccc(NC(=O)CCc2ccccc2N)cc1` yielded a half-life in data set [2] of 58 min. The same compound showed a K obs in data set [3] of 0.012 min⁻¹.

As for `COc1ccc(NC(=O)C(C)(C)c2cc(C(=O)NCCN(C)C)ccc2N)cc1`, the half-life in data set [2] is 0.27 min; in data set [5] it was 770 min. In addition, the K obs worked out at 0.0009 min⁻¹ in data set [4] and 2.58 min⁻¹ in data set [3].

Consider `CC(C)(C(=O)Nc1ccccc1)c1ccccc1N`, for which, in data set [2], the T1/2 is 0.033 min. In addition, the values for the K obs in data set [4] and in data set [3] were 0.02 min⁻¹ and 21 min⁻¹, respectively. Moreover, in data set [5], the half-life worked out at 35 min.

For the compound `COc1ccc(N(C)C(=O)C(C)(C)c2ccccc2N)cc1`, the half-life amounted to 0.28 min in data set [2] and 800 min in data set [5]. In addition, the values for the K obs in data set [4] and in data set [3] were 0.0009 min⁻¹ and 2.5 min⁻¹, respectively.

For `CN(C)c1ccc(NC(=O)C(C)(C)c2ccccc2N)cc1`, the K obs in data set [4] turned out to be 0.0097 min⁻¹. Also, the half-life in data set [5] is 71 min.

The compound `COc1ccc(NC(=O)C(C)c2ccccc2N)cc1` (stereo not given) returned a half-life in data set [2] of 16 min. In data set [3], this compound had a K obs of 0.043 min⁻¹.

By half-life is commonly meant how long it takes for the measured level to halve. Higher therefore signals slow loss.
